Screens from PubChem.
Shown are actives, neighbours in structure and some others; about 12% of the full set was active somewhere.
bCat nuc transl = modulators of beta-catenin nuclear translocation, primary screen, imaging, HeLa cells, immunofluorescence, high-content; nuclear translocation activity, % at 5 µM; 190,000 compounds, 0.3% hits;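 active means nuclear translocation activity above 50% at 5 µM, with a well cell count of 50 or more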;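 further: per-cell ratio of nuclear to cytoplasmic median beta-catenin stain intensity; plate controls were DMSO negative control for no effect and GSK-3 inhibitor IX positive control for full effect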
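Test system: human HeLa cells, native beta-catenin. Compound dosing: 5 µM primary single dose, 0.1% DMSO, 0.02–20 µM confirmation series. Incubation: compound exposure 24 h at 37°C. Detection: beta-catenin immunostaining with DAPI counterstain, 20x imaging, 6 fields/well. Read-out basis: Nuclear/cytoplasmic beta-catenin signal ratio, % activation.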
CHOP inhibitor = inhibitors of CHOP promoter induction, primary screen, cell-based, unfolded protein response, luciferase reporter. inhibition, % at 10 µM. CHO-K1 CHOP-promoter luciferase, tunicamycin-induced, 15-18 h. 220,000 compounds, 3.8% hits;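 active means compounds that reduced the stress-induced luciferase reporter signal by more than about 70% of percent inhibition, limit read from the data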;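 further: 0% = tunicamycin plus vehicle and 100% = wells without tunicamycin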
Dynein cargo inh = inhibitors of GR-EGFP nuclear translocation, primary screen, dynein cargo transport inhibitor project, imaging, high-content, 3617.4 mouse cells; AID 1381, 2008; 220,000 compounds, 0.47% hits; test concentration mostly 20 µM; stimulated with dexamethasone, 1 µM; active compounds read low; z-score, hits read low;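 active means plate z-score of nuclear minus cytoplasmic receptor signal below a set negative limit, without overly bright fluorescence or cell loss, cut at about -3.5 in these data, passing the limit was not always enough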;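 further: z-score of nuclear minus cytoplasmic ring GR-EGFP intensity difference per well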
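Buffer or medium: tet-free medium with charcoal-stripped serum / Also added: dexamethasone agonist, 1.0 µM final, for 30 min / Timing: induction 48 h, compound 1 h, agonist 30 min / Measured by: high-content fluorescence imaging after fixation / Read-out: nuclear-to-cytoplasmic GR-EGFP distribution per well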
Autophagy mod = autophagy modulators in MEF cells, primary screen, imaging, high-content, MEF GFP-LC3. MEF GFP-LC3 puncta imaging; test concentration mostly 10 µM. calls only at 10 µM (by protocol). 190,000 compounds, 0.98% hits. AID 463193, 2010;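 active means percentage of spot-positive cells more than 3 SD above its plate mean, without a fluorescence outlier flag or 80% toxicity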;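 further: spot-positive cell cutoff set from DMSO-treated cells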
L major viab = Leishmania major promastigote growth inhibition, primary screen; Leishmania major promastigotes, resazurin fluorescence viability; inhibition, % at 10 µM; 200,000 compounds, 9% hits; in the data active means inhibition above about 50%;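 further: promastigotes grown with compound for 44 hours at 28 °C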
MT stabilizer = microtubule stabilizers in HeLa cells, primary screen, imaging, high-content imaging | AID 2205, 2009 | HeLa tubulin immunostaining HCS, 24 h; share of cells brighter than vehicle mean+2SD | % tubulin-high responders, % at 10 µM | 200,000 compounds, 0.83% hits;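 active means plate Z-score above 3 for both tubulin-high and condensed-nucleus cell shares, with cell loss under 80%, at 10 µM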;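 further: anti alpha tubulin signal scored within the nucleus-defined area of each cell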
* hit, by the source's call; i = inactive; x = not tested or not shown; + = active, no number.

SMILES | bCat nuc transl | CHOP inhibitor | Dynein cargo inh | Autophagy mod | L major viab | MT stabilizer
COc1ccccc1-c1cc(SC)c(C#N)c(=O)o1 | 2 | 94* | -2.4 | i | -2 | 2
CSc1cccc(CN2CCCC(CNC(=O)c3ccc(F)cc3)C2)c1 (stereo not given) | -1 | 16 | -0.55 | i | 77* | 4
CCNc1nc(NCc2ccccc2)nc(SCC(=O)Nc2ccccc2)n1 | 1 | 27 | -0.2 | i | 17 | 3
O=C(NC1(C(=O)NC2CCCCC2)CCCCC1)c1ccccn1 | -2 | 14 | -1 | i | -3 | 1
S=C1NC2(CCCCC2)Nc2ccccc21 | 0 | -1 | -0.85 | i | -5 | 2
CCn1cc(S(=O)(=O)c2ccc(C)cc2)[nH]c1=O | 1 | -24 | 1.3 | i | -1 | 1
COc1ccc(Nc2ccc(N3C(=O)CCCC3=O)cc2[N+](=O)[O-])c(OC)c1 | 1 | -3 | -0.45 | i | -3 | 4
CCc1ccc(NC(=S)NC2CC3CCC(C2)N3Cc2ccco2)cc1 (stereo not given) | -1 | 4 | 0.011 | i | 94* | 2
CCn1cc(CN2CCc3c([nH]c4ccccc34)C2c2cccc(OC)c2)c(C)n1 (stereo not given) | 1 | -10 | -1 | i | 29 | 4
CCOC(=O)c1sc(NC(=O)c2cccc(S(=O)(=O)N3c4ccccc4CC3C)c2)cc1C (stereo not given) | -1 | 5 | 1.8 | i | 62* | i
Cc1ccc(-c2cc(C(=O)O)c3sc(N4CCCCC4)nc3n2)cc1 | -3 | 17 | 0.86 | i | -5 | 2
COc1ccc(NC(=O)CCN2CCN(S(=O)(=O)c3cc(Cl)ccc3Cl)CC2)cc1 | -4 | 13 | -1.5 | i | 96* | 2
COc1ccc(NC(=O)CSc2nc3ccccc3c(=O)n2CCCN2CCC(C)CC2)c(OC)c1 | -1 | 21 | 0.0086 | i | 55* | 5
Nc1nc(-c2ccccc2)nc2sc3c(c12)CCCC3 | 2 | 49 | -0.6 | i | 60* | 4
CC(c1ccco1)N(C(=O)c1ccccc1NS(=O)(=O)c1ccc(Cl)c([N+](=O)[O-])c1)c1ccccn1 (stereo not given) | x | -36 | -1.2 | i | 81* | 2
COc1cc(C=O)ccc1OCCOCCOc1ccccc1Cl | 0 | 5 | 1.9 | i | 1 | 3
CC(C)N1CCC(=NNc2ccc(S(=O)(=O)N3CCOCC3)cc2[N+](=O)[O-])CC1 | 3 | 3 | -0.82 | i | 99* | 1
O=S(=O)(c1ccccc1)c1cnn2c(C(F)(F)F)cc(-c3ccc(F)cc3)nc12 | x | 71* | -0.49 | i | 25 | 0
CC(C)(C)c1ccc(C2C3=C(CCCC3=O)NC3=C2C(=O)c2ccccc23)cc1 (stereo not given) | 0 | 21 | -0.65 | i | 88* | 3
COC1(OC)C(/C=C/c2ccc(Cl)cc2)C(C#N)(C#N)C1(OC)OC (stereo not given) | x | 4 | -0.95 | i | 85* | 5
Cc1nc(CS(=O)(=O)c2ccc(Cl)cc2)sc1C(=O)O | -2 | -6 | 0.56 | x | x | x
COc1ccc(NC(=O)C(C)Sc2nnc3c4c(nc(-c5ccc(OC)cc5)n23)CC(C)(C)OC4)cc1 (stereo not given) | -2 | 30 | -0.9 | i | 7 | 2
Cc1ccc(C)c(N(C(=O)CCC(=O)Nc2cc(C)on2)C(C(=O)NC2CCCC2)c2ccco2)c1 (stereo not given) | -6 | 28 | 0.51 | i | 90* | 2
CC(O)c1nc2ccccc2n1CCCCOc1ccccc1 (stereo not given) | -1 | -1 | -0.41 | i | 1 | 1
CCCCCCCCCC(=O)N/N=C(\C)c1cccnc1 | -2 | 13 | 0.59 | i | 1 | 3
SMILES | bCat nuc transl | CHOP inhibitor | Dynein cargo inh | Autophagy mod | L major viab | MT stabilizer
Cc1ccc(NC(=O)CSc2nnc(CNC(=O)C34CC5CC(CC(C5)C3)C4)n2-c2ccc(F)cc2)cc1 | -2 | 79* | -1.4 | i | 16 | 3
CCNc1nc(NCC)nc(N(C)N)n1 | x | 3 | 0.35 | i | 21 | 3
COc1ccc(OC)c(NC(=O)c2cc3n(n2)C(C(F)(F)F)CC(c2ccc4c(c2)OCO4)N3)c1 (stereo not given) | -8 | x | 2 | i | 27 | 4
CN1CCN(c2ccc([N+](=O)[O-])cc2C(=O)N2CCOCC2)CC1 | 0 | x | 0.78 | i | -1 | 3
CC1=NC(Nc2nc(C)c3ccccc3n2)=NC(C)(C)C1 | 0 | 24 | -0.88 | i | 98* | 2
CCCC(=O)Nc1cccc(-c2nc3ccccc3o2)c1 | x | 20 | 1.5 | i | 8 | 3
Cc1ccc2c(c1C)OC(=O)CC2(C)C | 0 | -6 | 0.049 | i | 22 | 3
CCCN1C(=O)/C(=C2\SC(N3CCCCC3)=NC2=O)c2ccccc21 | -6 | 2 | -0.7 | i | 64* | 5
O=C(NC1CCCCC1)C(c1ccc(F)cc1)N(Cc1ccco1)C(=O)c1ccccn1 (stereo not given) | -2 | 10 | 0.078 | i | -2 | 4
CC(=O)N(C)C1=C(N2CCOCC2)C(=O)c2ccccc2C1=O | 2 | -30 | -1.4 | i | 95* | 7
Cc1ccc(C2OCC3(CO2)COC(c2ccc(C)cc2)OC3)cc1 (stereo not given) | 0 | 80* | -0.099 | i | -3 | 4
CCCc1cc(C(=O)N/N=C/c2ccc(C)o2)c2ccccc2n1 | 48 | 17 | -0.049 | i | 8 | 44*
Oc1ccc(CNc2ccccc2)c2cccnc12 | -3 | -99 | -0.63 | i | 66* | 3
Cc1nc(Nc2nc(CSc3ccc(Cl)cc3)cc(=O)[nH]2)nc2ccccc12 | 0 | 48 | -0.13 | i | 3 | 4
CN1CCC(Oc2ccc(Sc3ccccc3)cc2)CC1 | 5 | 14 | -0.87 | i | 100* | 3
O=C(N/N=C/c1ccc[nH]1)c1ccc(O)cc1 | -1 | -18 | -0.18 | i | -6 | 3
Cc1cccc(C)c1Nc1c(-c2ccsc2)nc2ncccn12 | -3 | 10 | -0.48 | i | 80* | 4
CCCc1cc(-c2n[nH]c(=S)n2C(C)c2ccccc2)cs1 (stereo not given) | -4 | 96* | -1.1 | i | 0 | 2
